Data reported in ChEMBL document CHEMBL1132215, “A new method for rapidly generating inhibitors of glyoxalase I inside tumor cells using S-(N-aryl-N-hydroxycarbamoyl)ethylsulfoxides” (J Med Chem, 1999).

How the values were obtained:
[1] = Second-order rate constant for acyl-interchange reactions between glutathione and the compound; assay type: ADME
How it was run: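 Cell-free reaction with glutathione in 0.1 M potassium phosphate, pH 7.5, 5% ethanol, 25 °C. Under pseudo-first-order conditions (≥10-fold glutathione excess), derived from the first-order loss of reactants followed spectrophotometrically. For the slow ester analogue, taken instead from the initial rate of product appearance (~0.1% reaction) with 15-fold glutathione excess, followed by reverse-phase HPLC.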

L1210 [2] = assay: Concentration producing 50% growth inhibition of L1210 cells; assay type: functional; conditions: Mus musculus
How it was run: (§1)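 Murine L1210 leukemia cells (NCI tumor repository) in log phase, kept in RPMI 1640 with […], 10% heat-inactivated fetal calf serum and gentamycin (10 µg/mL), 37 °C, 5% CO2. Seeded at 5000 cells/well with at least five drug levels in triplicate. Fresh drug added every 12 h. Cell density counted by Coulter Counter after 48 h. Percentage growth taken against time-zero and no-drug counts. Values interpolated from dose-response curves; mean and SD of three experiments on different days.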

L1210 [3] = assay: Concentration producing 100% tumor growth inhibition of L1210 cells; assay type: functional; conditions: Mus musculus; how it was run: as §1
L1210 [4] = assay: Concentration required to kill 50% L1210 cells; assay type: ADME, cell-based; conditions: mouse
How it was run: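 Mouse L1210 leukemia cells in log growth, RPMI 1640 with 10% heat-inactivated fetal calf serum and gentamycin (10 µg/mL), 37 °C, 5% CO2. Seeded at 5000 cells/well with at least five drug levels in triplicate. Fresh drug added every 12 h. Cell density counted by Coulter Counter after 48 h, viability by trypan blue. LC50 (50% cell killing) interpolated from dose-response curve; three experiments on different days.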

L1210 [5] = assay: Rate constant from the plots of initial rates of disappearance of the drug inside L1210 cells versus extracellular concentration of prodrug.; assay type: functional, Mus musculus; conditions: in the assay text read “appearance” for “disappearance”
How it was run: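 L1210 suspensions (~1.5 × 10^6 cells/mL) in RPMI 1640/10% heat-inactivated FCS with gentamycin, 37 °C, were given fixed prodrug levels. Aliquots taken over time were spun through silicone oil. Pellets were extracted with 70% ethanol and the glutathione conjugate was measured by C18 reverse-phase HPLC at 260 nm against standard curves. The constant is the slope of initial intracellular appearance rate versus extracellular prodrug concentration.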

Structure (SMILES) | k2 [1] | GI50 (L1210 [2]) | TGI (L1210 [3]) | LC50 (L1210 [4]) | Rate constant (L1210 [5])
CC[S+]([O-])C(=O)N(C)c1ccc(Cl)cc1 (stereo unspecified) | 2.33 M⁻¹ s⁻¹ |  |  |  | 
Cl.NC(CCC(=O)NC(CSC(=O)N(O)c1ccc(Cl)cc1)C(=O)NCC(=O)OC1CCCC1)C(=O)OC1CCCC1 (stereo unspecified) |  | 3.4 µM | 5.3 µM | 8.3 µM | 0.59 min⁻¹
CCOC(=O)CNC(=O)C(CSC(=O)N(O)c1ccc(Cl)cc1)NC(=O)CCC(N)C(=O)OCC.Cl (stereo unspecified) |  | 7 µM | 27 µM | 54 µM | 0.1 min⁻¹
CC[S+]([O-])C(=O)N(O)c1ccc(Cl)cc1 (stereo unspecified) | 30.7 M⁻¹ s⁻¹ | 0.5 µM | 3.9 µM | 13 µM | 1.41 min⁻¹
CC[S+]([O-])C(=O)N(C)O (stereo unspecified) | 9.83 M⁻¹ s⁻¹ |  |  |  | 
CCSC(=O)N(O)c1ccc(Cl)cc1 | 5.83e-06 M⁻¹ s⁻¹ |  |  |  | 
